Measured values: the array DNA melting data of Ke et al. (doi:10.1101/2024.01.08.574731)

Experiments:
[1] = folding enthalpy; higher = less favourable; fluorescence melt of hairpins on a sequencing array, two-state fit; settings: sodium 0.088 M
Method in brief: (§1)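 Cy3 signals were normalised both to pre-quench Cy3 and to control constructs. They came from library hairpins carrying annealed Cy3 and quencher oligos on a sequenced MiSeq flow cell, imaged in 50 mM Na-HEPES pH 8.0, 25 mM NaCl, in 2.5 °C steps up to 60 °C. Bootstrapped two-state fits gave melting temperature and folding enthalpy, and four replicates were combined by inverse variance. Fitted temperatures were then raised by 9.35 °C to match UV melts.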

[2] = melting temperature; fluorescence melt of hairpins on a sequencing array, two-state fit, raised by 9.35 °C to match UV melts; settings: sodium 0.088 M
Method in brief: as §1

| Sequence | folding enthalpy [1] [kcal/mol] | Tm [2] [°C] |
| --- | --- | --- |
| TCGCAGAAATGCGA (((((....))))) | -17.1 | 54.4 |
| TCTTGGAAACAAGA (((((....))))) | -11.1 | 35.7 |
| TGCTGGAAACAGCA (((((....))))) | -19.4 | 53.1 |
| TGCTTGAAAAAGCA (((((....))))) | -8.9 | 47.9 |
| TGGATGAAAATCCA (((((....))))) | -17.8 | 46.1 |
| TGTGGGAAACCACA (((((....))))) | -20.5 | 49.6 |
| TTACCGAAAGGTAA (((((....))))) | -16.7 | 50.4 |
| TTCTGGAAACAGAA (((((....))))) | -15.6 | 35.4 |
| TTGCGGAAACGCAA (((((....))))) | -18.1 | 57.6 |
| TTGGAGAAATCCAA (((((....))))) | -11.1 | 35.5 |
| TTGGGGAAACCCAA (((((....))))) | -17.4 | 43.4 |
| TTGTCGAAAGACAA (((((....))))) | -18.1 | 55 |
| TTTACGAAAGTAAA (((((....))))) | -13.5 | 42.7 |
| TTTCAGAAATGAAA (((((....))))) | -5.49 | 18 |
